Hck Nef HTS = inhibitors of human Hck kinase activated by Nef. inhibition, % at 20 µM. Recombinant Hck-YEEI plus Nef, Z-Lyte FRET kinase assay. actives 0.68% (n = 220,000). AID 463187;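 active = Hck-Nef kinase inhibition above about 50%, limit read from the data; inactive = inhibition below that limit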;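 note: 0% = DMSO with Hck plus Nef and 100% = Hck alone without Nef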
Target sequence (P08631 whole entry, looked up): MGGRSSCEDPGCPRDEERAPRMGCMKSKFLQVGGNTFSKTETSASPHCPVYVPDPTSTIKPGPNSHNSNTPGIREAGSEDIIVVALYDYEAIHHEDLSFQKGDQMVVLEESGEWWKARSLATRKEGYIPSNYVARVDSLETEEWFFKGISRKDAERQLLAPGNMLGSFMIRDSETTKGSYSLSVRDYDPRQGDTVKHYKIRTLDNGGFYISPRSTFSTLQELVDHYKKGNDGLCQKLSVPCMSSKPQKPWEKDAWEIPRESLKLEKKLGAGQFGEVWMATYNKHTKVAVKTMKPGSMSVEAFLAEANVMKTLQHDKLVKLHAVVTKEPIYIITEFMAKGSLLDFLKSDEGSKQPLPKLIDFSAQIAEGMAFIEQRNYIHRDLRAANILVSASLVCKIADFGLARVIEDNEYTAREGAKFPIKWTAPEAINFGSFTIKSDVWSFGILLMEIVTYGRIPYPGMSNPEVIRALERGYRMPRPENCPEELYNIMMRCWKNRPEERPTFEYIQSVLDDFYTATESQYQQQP
TNF necrop inh = inhibitors of TNF-alpha induced necroptosis in Jurkat FADD-/- cells | actives 0.068% (n = 220,000) | Jurkat FADD-/- TNF necroptosis rescue, ATP luminescence, 24 h; 0 = TNF only, 100 = no-TNF cells | AID 463075 | activation (protection from cell death), % at 10 µM;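 active = activation, meaning protection from cell death, of at least 50% relative to plate controls; inactive = activation below 50%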;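 note: necroptosis triggered by 40 ng/mL TNF-alpha added together with compound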
Runt-CBFb FRET = Runt domain-CBFb interaction inhibition. Q01196+Q13951. Cerulean-Runt/Venus-CBFb FRET ratio 530/480, 1 h. inhibition, % at 20 µM. actives 0.46% (n = 220,000);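 active = inhibition over about 50% at 20 µM in the single-dose screen, limit read from the data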;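 note: 0% = DMSO wells and 100% = excess unlabeled CBFb competitor control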
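test system = Cerulean-Runt domain fusion protein, energy donor | probe or stimulus = Venus-CBFb binding partner, 100 nM | incubation = two 1 h room-temperature incubations shielded from light | detection = fluorescence energy transfer, 422 nm excitation, 530/480 nm emission | measure = loss of energy transfer signal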
Runt-SMMHC FRET = inhibitors of human RUNX1 Runt domain binding to CBFb-SMMHC | inhibition, % at 20 µM | actives 0.74% (n = 220,000) | Q01196+Q13951 | Cerulean-Runt/Venus-CBFb-SMMHC FRET ratio 530/480, 1 h;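 active = mean inhibition across duplicate retests at 20 µM reaching about 50%, limit read from the data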;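 note: 0% = DMSO wells and 100% = wells with excess untagged CBFb-SMMHC; inhibitors lower the FRET ratio by blocking Runt binding to CBFb-SMMHC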
RanGTP-Impb inh = disruptors of Ran-importin-beta complex formation – biochemical, FRET, CFP-Ran, YFP-importin-beta, homogeneous, primary screen; inhibition, % (concentration not given with the values); actives 1.1% (n = 300,000); cell-free CFP-Ran/YFP-importin-beta FRET ratio;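 active = more than half of the replicate wells show a fall in the fluorescence ratio signal beyond about 16%, limit read from the data, passing the limit was not always enough; inconclusive = exactly half of the replicate wells pass the set limit; inactive = fewer than half of replicates pass the limit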;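 note: 0% = DMSO wells and 100% = Ran loaded with GDP instead of GTP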
L929 necroptosis = blocks zVAD induced death of L929 cells; AID 1377; L929 zVAD necroptosis rescue, ATP luminescence, 24 h; with zVAD 60 µM; viability rescue, % at 10 µM; actives 0.38% (n = 220,000);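 active = activation, scaled between plate controls, above about 75%, limit read from the data; inactive = activation under that limit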;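 note: 0% = zVAD with DMSO and 100% = DMSO alone without zVAD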
* hit, by the source's call; ? = inconclusive; . = no result shown; + = active, no number. Most compounds without a hit are left out; they make up all but 2.1% or so of the library.

SMILES	Hck Nef HTS	TNF necrop inh	Runt-CBFb FRET	Runt-SMMHC FRET	RanGTP-Impb inh	L929 necroptosis
CC(=O)Oc1ccc2cc(-c3nc4ccccc4n3C)c(=O)oc2c1	25	1	11	38	147*	0
CC1CN(C(=O)c2ccc(OC3CCN(Cc4ccccn4)CC3)cc2)CCN1C (stereo unspecified)	.	.	.	.	4	.
CCCn1c(=N)c(C#N)cc2c(=O)n3ccccc3nc21	60*	-1	32	76*	179*	.
CCSC1=N/C(=C\c2ccc(-c3ccccc3[N+](=O)[O-])o2)C(=O)S1	8	-12	17	5	-16	0
CCN(CC)c1ccc2cc(NC(=O)CCC(=O)O)c(=O)oc2c1	17	2	18	63*	136*	0
COCCCNC(=S)N1CCCN(c2nc3c(C)c(C)ccc3cc2C#N)CC1	23	-5	.	.	43*	1
CCOC(=O)c1c(NC(=S)Nc2ccc(F)cc2)sc2c1CCC2	17	0	7	2	5	-2
Cc1cccc(N2CCN(S(=O)(=O)c3c(C)noc3/C=C/N(C)C)CC2)c1C	.	.	.	.	6	.
COc1cccc(CN2CCN(Cc3cc4ccccc4[nH]3)CC2CCO)c1 (stereo unspecified)	14	0	2	4	9	0
CC(C)c1nnc(NC(=O)C2CCN(S(=O)(=O)c3ccc(-n4cnnn4)cc3)CC2)s1	20	1	0	-5	7	-2
CC(=O)n1c2c(c3ccccc31)OC(N)=C(C#N)C2c1ccc(C(C)C)cc1 (stereo unspecified)	2	3	-7	-7	31*	0
CC(=O)N1CCc2c(sc(NC(=O)CN3C(=O)CCC3=O)c2C(N)=O)C1	2	4	6	21	23*	3
CC(=O)Nc1ccc(NC2=CC(=O)CC(C)(C)C2)cc1	9	-1	0	-2	50*	-1
Cc1ccc2[nH]c(O)c(N=NC(=O)C3CC3c3ccccc3)c2c1Br (stereo unspecified)	2	-2	-8	1	9	1
Cc1ccc2nc3nc(NCC4CCCO4)c(C(=O)NC4CCCCC4)cc3c(=O)n2c1 (stereo unspecified)	134*	0	.	.	177*	-2
CC1CCCN(S(=O)(=O)c2ccc(C(=O)Nc3sc4c(c3C(N)=O)CCN(C)C4)cc2)C1 (stereo unspecified)	.	.	.	.	29*	.
CCCCn1c(=NC(=O)c2ccco2)c(C(=O)OCC)cc2c(=O)n3ccccc3nc21	26	-2	10	46	-3	-1
Cc1cccn2c(=O)c3cc(C(=O)NCc4ccco4)c(=N)n(C(C)C)c3nc12	72*	-2	19	60*	154*	-1
COc1ccc2c(c1)c(C(=O)CN1CCC(C(N)=O)CC1)c(C)n2C	2	1	0	-15	-2	0
Fc1ccc(CNc2nc(-c3ccco3)cc(C(F)(F)F)n2)cc1	5	2	6	-17	58*	2
CCn1nc(NC(=O)C(C)C)c2cc3cccc(C)c3nc21	.	.	.	.	48*	.
COc1cc(-c2ccc3c(=O)c4ccccc4n(C)c3c2)cc(OC)c1OC	.	.	.	.	57*	.
C=CCN(CC=C)c1nc2ccccc2nc1C(C#N)C(=O)OCCOC (stereo unspecified)	3	-8	18	61*	20*	-1
O=S(=O)(Nc1nc2ccccc2nc1Nc1ccc(N2CCOCC2)cc1)c1cc(Cl)ccc1Cl	-1	0	2	-7	37*	3
CN(C)c1ccc(C(C#N)c2ccccc2)nn1 (stereo unspecified)	5	9	1	1	-3	0
SMILES	Hck Nef HTS	TNF necrop inh	Runt-CBFb FRET	Runt-SMMHC FRET	RanGTP-Impb inh	L929 necroptosis
COc1ccc(CNC(=O)C2CCN(S(=O)(=O)c3ccc4c(c3)CC(C)N4C(C)=O)CC2)cc1 (stereo unspecified)	.	.	.	.	2	.
CCOC(=O)c1c(NC(=O)CCS(=O)(=O)c2ccccc2)sc2c1CCN(C)C2	.	.	.	.	126*	.
Cc1cc(=O)n2ccccc2c1C#N	15	1	8	13	0	-1
CCCCCCc1cc2cc(C(=O)OCC)c(=O)oc2cc1O	+	-3	10	84*	190*	2
COc1ccc(NC(=O)c2ccc(NC(=O)c3cccs3)cc2)cc1	.	.	.	.	3	.
Cc1ccc(C(=O)N/C(=C\c2cn(S(=O)(=O)N(C)C)c3ccccc23)C(=O)NCCCN2CCOCC2)cc1	.	.	.	.	5	.
Oc1ccc2ccccc2c1N=Nc1ccccc1F	8	-3	-6	-8	-7	0
O=C(C1CCCCCC1)N1CC[C@@H](N2CCC(O)CC2)[C@H](O)C1	.	.	.	.	27*	.
Cc1ccc(S(=O)(=O)c2cc(C#N)c(=O)[nH]c2N)cc1	2	-2	19	107*	-2	1
Cc1ccc(Oc2ccccc2/C=C2\SC(=O)N(C)C2=O)cc1	1	52*	-2	-3	5	0
COCCn1c(SCC(=O)Nc2ccc(OC)cc2OC)nc2ccccc2c1=O	.	.	.	.	21*	.
C=CCOC(=O)C1=C(C)OC(N)=C(C#N)C1c1ccc2c(c1)OCO2 (stereo unspecified)	5	-3	0	5	25*	0
Cc1cccn2c(=O)c(/C=C(\C#N)C(=O)NC3CCS(=O)(=O)C3)c(N3CCC(C(N)=O)CC3)nc12 (stereo unspecified)	6	2	134*	63*	?	1
CCOc1ccc2cc(C(=O)NCc3ccccc3)c(=N)oc2c1	.	.	.	.	5	.
CCOC(=O)C1=C(C)N(c2ccccc2)C(=O)/C1=C\c1ccco1	-2	0	-2	-10	?	0
Cc1onc(-c2ccccc2)c1C(=O)OCC(=O)NCc1ccc(F)cc1	-28	1	20	0	0	-1
Cc1cccn2c(=O)c3cc(C(=O)NCCc4ccccc4)c(=N)n(Cc4ccco4)c3nc12	.	.	.	.	74*	.
Oc1c(C=Nc2cccnc2)sc2ccccc12	2	-11	34	63*	22*	0
Cc1sc2ncn(Cc3ccccc3F)c(=O)c2c1C	15	95*	-3	2	0	1
CCN(C(=O)CN1CCc2ccccc21)c1c(N)n(Cc2ccccc2)c(=O)[nH]c1=O	17	0	9	57*	6	0
COCCN(C(=O)CN1CCCc2ccccc21)c1c(N)n(Cc2ccccc2)c(=O)[nH]c1=O	1	-1	-7	20	6	0
CCNC(=O)COc1cccc(C(=O)NCc2ccccc2)c1	-3	2	1	7	-2	0

Compound activity from PubChem.
